Insulin prom act: TRM-6 insulin promoter activation; TRM-6 cells (human fetal islet line), insulin promoter eGFP reporter, imaging; plate-scaled: unstimulated 0, stimulated control 100; AID 1296; activation, % at 2 µM; 0.81% of 130,000 active;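 active means activation at 2 µM above a set limit, confirmed on inspection of the cell images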;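 further: share of cells whose green reporter signal exceeds an intensity cutoff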
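Test system: TRM-6 insulin promoter–eGFP reporter cells / Quantity: 1,000 cells per well / Reagent: tamoxifen inducer, 0.75 µM, in seeding medium / Compound dosing: 2 µM final, single concentration / Schedule: overnight tamoxifen, then two-day compound incubation at 37 °C / Measured by: automated fluorescence imaging of paraformaldehyde-fixed, Hoechst-counterstained cells, green channel / Read-out: percent activation from GFP-positive cell fraction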
Large screens that a line does not name were inactive. The entries come from a sample that favours hits as a whole.

COc1ccccc1NC(=O)CSc1nnc(-c2ccncc2)o1	none
CCN=C1SC(C(=O)Nc2cccc(Br)c2)CC(=O)N1CC (stereo not drawn)	none
O=C(COC(=O)c1cnccn1)NCc1ccc(Cl)cc1	none
Cc1c(C=O)c2ccccc2n1CC(=O)NCc1ccc2c(c1)OCO2	none
COCC(=O)N1CCN(c2cccc(Cl)c2)CC1	none
C=CCNc1sc(C(=O)c2ccccc2)c(N)c1-c1nc2ccccc2s1	none
Cc1cc(=O)n2[nH]c(NCc3ccccc3F)nc2n1	none
COc1ccc(C2=C(SC)CC2=NC(C)(C)C)cc1	none
Cn1nnnc1SCC(=O)Nc1ccccn1	Insulin prom act 92.9
COC(=O)COc1ccc(S(=O)(=O)Nc2ccc(C(N)=O)cc2)cc1C	none
Cc1cc(C)cc(NC(=S)N2CCC(N(C)CC3CCCO3)CC2)c1 (stereo not drawn)	none
Cc1sc(NC(=O)c2ccccc2F)c(CN2CCCCC2)c1C	Insulin prom act 485
COC(=O)CCc1nc2ccccc2[nH]c1=O	none
Cc1ccc(NC(=O)c2ccc(Cl)c(N3C(=O)C=CC3=O)c2)cc1	none
CCN(CC)S(=O)(=O)c1ccc2[nH]c(=O)[nH]c2c1	none
CCN(CC)c1ccc(/C=N/NC(=O)CCC(=O)NCc2ccccc2)c(O)c1	none
O=C1CCC(C(=O)Nc2cccc(Oc3ccccc3)c2)=NN1	none
COc1ccc(/C=N/N=C2\SCC(=O)N2c2c(C)n(C)n(-c3ccccc3)c2=O)cc1OC	none
COc1ccc(N2CCN(C(=O)Cc3ccc(-n4c(=O)[nH]c5ccccc5c4=O)cc3)CC2)cc1	none
Cn1nc(C(=O)NCc2ccccn2)c2ccccc2c1=O	none
Brc1ccc(CSc2nnc3ccccn23)cc1	none
COc1ccc(CCN2C(=O)C3CC(C)=C(C)CC3C2=O)cc1OC (stereo not drawn)	none
Cc1cccnc1NC(=O)COc1ccc2oc3c(c2c1)CCCC3	Insulin prom act 433.3
O=C(c1ccco1)N(CCC(c1ccccc1)c1ccco1)Cc1ccccc1 (stereo not drawn)	none
CCOC(=O)Cc1csc(NC(=S)NC(=O)c2cccc([N+](=O)[O-])c2)n1	none
CCCn1c(CCC(=O)O)ccc1-c1cccs1	none
CC/C(C)=C1\SC(N2CCOCC2)=NC1=O	none
CN1C[C@@H]2C[C@@H](c3ccc(C#CC(C)(C)O)s3)N3CCC[C@@]23C1=O	none
Cn1c(CCN2CCOCC2)nc2cc(NC(=O)c3cccs3)ccc21	none
COc1ccc(C(=O)/C=C/Nc2cccc(O)c2)cc1	Insulin prom act 80
Cc1cc(N2C(=O)CC(N3CCN(c4ccc(C(=O)c5cccs5)cc4)CC3)C2=O)no1 (stereo not drawn)	Insulin prom act 437.5
Cc1nn(Cc2c(F)c(F)c(F)c(F)c2F)c(C)c1NC(=O)c1c([N+](=O)[O-])cnn1C	none
Cc1ccc(CN2CCN(C(=O)c3ccco3)CC2)cc1	Insulin prom act 422.2
CCN(C(=O)Cn1c(=O)n(-c2cc(OC)c(OC)c(OC)c2)c(=O)c2ccccc21)c1cccc(C)c1	none
COC(=O)C(Cc1cnc(Cl)s1)(C(=O)OC)c1ccc([N+](=O)[O-])cc1	Insulin prom act 535.7
Cc1ccccc1N(CC(=O)O)S(C)(=O)=O	Insulin prom act 475
CC1(C)CC(=O)C(C=N)=C(O)C1	none
COc1ccc(NC(=O)CSc2nnnn2C)cc1	none
CCOC(=O)C(CC)Sc1ncnc2nc[nH]c12 (stereo not drawn)	none
COc1cccc(/C=N/NC(=O)CO/N=C(\C)c2cccs2)c1OC	Insulin prom act 85.7
CCOC(=O)C1CCCN(C(=O)Cc2ccc(Cl)cc2)C1 (stereo not drawn)	Insulin prom act 85.2
O=C(CCCCCN1C(=O)c2ccccc2C1=O)Oc1ccc2c3c(c(=O)oc2c1)CCC3	none
CCOc1ccc2[nH]c(=O)c(C(c3nnnn3Cc3ccco3)N3CCCC(C)C3)cc2c1 (stereo not drawn)	none
O=S(=O)(NC1=NCCC1)c1cccc(NC(=S)NCCc2ccccc2)c1	none
Cc1cc(C(F)F)nn1CC(=O)Nc1cc([N+](=O)[O-])ccc1F	none
CCOC(=O)CNC(=O)CSc1nnc(-c2ccccc2)n1Cc1ccco1	none
COc1cc(CN2C(=S)NC(C)(C)CC2(C)O)cc(OC)c1 (stereo not drawn)	none
COc1nc2c(C)cccc2cc1-c1noc(-c2ccco2)n1	none
O=C(Nc1cccc(Cl)c1)c1ccc(-n2cncn2)c([N+](=O)[O-])c1	none
CC1CCC/C(=N\NC(=O)c2ccncc2)C1 (stereo not drawn)	none
CCc1ccc(C2=NN(CCC(=O)NC3CC3)C(=O)CC2)cc1	none
CC12CN3CC(C)(CN(C1)C3c1ccc3c(c1)OCO3)C2=O (stereo not drawn)	Insulin prom act 437.5
O=C(COC(=O)COc1ccccc1)NCc1ccccc1	none
CCC(CC)C(=O)c1c[nH]c(C(=O)NN)c1	none
CC(C)(C)OC(=O)NC1CONC1=O (stereo not drawn)	none
COC(=O)C1=C(C)Nc2c(c(=O)n(C)c(=O)n2C)C1c1ccc(C)cc1 (stereo not drawn)	none
Nc1nnc(Cc2ccc(Cl)cc2Cl)s1	Insulin prom act 97.1
CCOC(=O)CSc1ncnc2c1cnn2-c1ccccc1	Insulin prom act 121.4

High-throughput results from PubChem.
